Laboratory results published in ChEMBL document CHEMBL4334424, “The winding road of the uvaretin class of natural products: from total synthesis to bioactive agent discovery” (Medchemcomm, 2019).
The source made the active and inactive calls. The calls are words filed in the database; no cut-off is given here.

How the values were obtained:
[1] = system: HeLa; experiment: Cytotoxicity against human HeLa cells assessed as reduction in cell viability incubated for 72 hrs by alamar blue assay; format: functional, cell-based
Method in brief: (§1)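 Adherent cells were seeded at 1500 cells/well in 384-well plates and allowed 2–3 h to attach. Compounds in DMSO, diluted in media over 31.6 nM–200 μM, were tested in triplicate for 72 h continuous exposure at 37 °C, 5% CO2. Alamar Blue was added for the final 3 h and fluorescence read (ex 560/em 590 nm). IC50 was fitted from ≥3 independent experiments.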

[2] = system: HCT-116; experiment: Cytotoxicity against human HCT116 cells assessed as reduction in cell viability incubated for 72 hrs by alamar blue assay; format: functional, cell-based; conditions: HCT-116, 72 h; method in brief: as §1
[3] = system: REH; experiment: Cytotoxicity against human REH cells assessed as reduction in cell viability incubated for 72 hrs by alamar blue assay; format: functional, cell-based
Method in brief: (§2)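 Suspension cells (2200/well, 384-well) were added directly onto compound in media with no attachment period. Compounds spanned 31.6 nM–200 μM in triplicate, with 72 h exposure at 37 °C, 5% CO2. Alamar Blue was added for the last 3 h and fluorescence read (ex 560/em 590 nm). IC50 came from ≥3 independent experiments.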

[4] = system: MIA PaCa-2; experiment: Cytotoxicity against human MIAPaCa2 cells assessed as reduction in cell viability incubated for 72 hrs by alamar blue assay; format: functional, cell-based; conditions: MIA PaCa-2, 72 h; method in brief: as §1
[5] = system: A549; experiment: Cytotoxicity against human A549 cells assessed as reduction in cell viability incubated for 72 hrs by alamar blue assay; format: functional, cell-based; conditions: A549, 72 h; method in brief: as §1
[6] = system: U-937; experiment: Cytotoxicity against human U937 cells assessed as reduction in cell viability incubated for 72 hrs by alamar blue assay; format: functional, cell-based; conditions: U-937, 72 h; method in brief: as §2
[7] = system: HCT-116; experiment: Cytotoxicity against human HCT116 cells assessed as reduction in cell viability incubated for 72 hrs in presence of doxorubicin by alamar blue assay; format: functional, cell-based
Method in brief: (§3)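 Same combination format as the 6TP study, with the cytotoxic partner (doxorubicin, etoposide or paclitaxel) combined with test compound. Cells were at 4000/well (adherent) in 100 μL, 1% DMSO, for 72 h at 37 °C, 5% CO2, with Alamar Blue viability read-out. Combination index was derived by the Chou–Talalay protocol and reported as a median.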

[8] = system: HCT-116; experiment: Cytotoxicity against human HCT116 cells assessed as reduction in cell viability incubated for 72 hrs in presence of 6TP by alamar blue assay; format: functional, cell-based
Method in brief: (§4)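 Combination assay in 96-well plates with 100 μL final volume and 1% DMSO. Two test-compound concentrations were crossed with five 6TP concentrations, then cells were added (4000/well adherent, 7000/well suspension). Plates ran 72 h at 37 °C, 5% CO2, with Alamar Blue viability read-out and ≥3 independent experiments. Combination index was calculated by the Chou–Talalay method.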

[9] = system: HCT-116; experiment: Cytotoxicity against human HCT116 cells assessed as reduction in cell viability incubated for 72 hrs in presence of etoposide by alamar blue assay; format: functional, cell-based; method in brief: as §3
[10] = system: HeLa; experiment: Cytotoxicity against human HeLa cells assessed as reduction in cell viability incubated for 72 hrs in presence of doxorubicin by alamar blue assay; format: functional; method in brief: as §3
[11] = system: HCT-116; experiment: Cytotoxicity against human HCT116 cells assessed as reduction in cell viability incubated for 72 hrs in presence of paclitaxel by alamar blue assay; format: functional, cell-based; method in brief: as §3
[12] = system: MIA PaCa-2; experiment: Cytotoxicity against human MIAPaCa2 cells assessed as combinational index at 5 uM incubated for 72 hrs in presence of 25 uM 6TP by alamar blue assay; format: functional; method in brief: as §4
[13] = system: MIA PaCa-2; experiment: Cytotoxicity against human MIAPaCa2 cells assessed as combinational index at 2.5 uM incubated for 72 hrs in presence of 50 uM 6TP by alamar blue assay; format: functional; method in brief: as §4
[14] = system: MIA PaCa-2; experiment: Cytotoxicity against human MIAPaCa2 cells assessed as combinational index at 5 uM incubated for 72 hrs in presence of 100 uM 6TP by alamar blue assay; format: functional; method in brief: as §4
[15] = system: MIA PaCa-2; experiment: Cytotoxicity against human MIAPaCa2 cells assessed as cell viability at 2.5 uM incubated for 72 hrs in presence of 100 uM 6TP by alamar blue assay (reference value: 30.7 %); format: functional; method in brief: as §4
[16] = system: MIA PaCa-2; experiment: Cytotoxicity against human MIAPaCa2 cells assessed as combinational index at 2.5 uM incubated for 72 hrs in presence of 100 uM 6TP by alamar blue assay; format: functional; method in brief: as §4
[17] = system: MIA PaCa-2; experiment: Cytotoxicity against human MIAPaCa2 cells assessed as cell viability at 5 uM incubated for 72 hrs in presence of 100 uM 6TP by alamar blue assay (reference value: 30.7 %); format: functional; method in brief: as §4
[18] = system: MIA PaCa-2; experiment: Cytotoxicity against human MIAPaCa2 cells assessed as combinational index at 2.5 uM incubated for 72 hrs in presence of 25 uM 6TP by alamar blue assay; format: functional; method in brief: as §4
[19] = system: MIA PaCa-2; experiment: Cytotoxicity against human MIAPaCa2 cells assessed as combinational index at 5 uM incubated for 72 hrs in presence of 200 uM 6TP by alamar blue assay; format: functional; method in brief: as §4
[20] = system: MIA PaCa-2; experiment: Cytotoxicity against human MIAPaCa2 cells assessed as cell viability at 2.5 uM incubated for 72 hrs in presence of 10 uM 6TP by alamar blue assay (reference value: 6.9 %); format: functional; method in brief: as §4
[21] = system: MIA PaCa-2; experiment: Cytotoxicity against human MIAPaCa2 cells assessed as cell viability at 5 uM incubated for 72 hrs by alamar blue assay (reference value: 0 %); format: functional; conditions: MIA PaCa-2, 72 h, read-out: Activity; method in brief: as §4
[22] = system: MIA PaCa-2; experiment: Cytotoxicity against human MIAPaCa2 cells assessed as cell viability at 2.5 uM incubated for 72 hrs in presence of 50 uM 6TP by alamar blue assay (reference value: 13.8 %); format: functional; method in brief: as §4
[23] = system: MIA PaCa-2; experiment: Cytotoxicity against human MIAPaCa2 cells assessed as cell viability at 5 uM incubated for 72 hrs in presence of 50 uM 6TP by alamar blue assay (reference value: 13.8 %); format: functional; method in brief: as §4
[24] = system: MIA PaCa-2; experiment: Cytotoxicity against human MIAPaCa2 cells assessed as combinational index at 5 uM incubated for 72 hrs in presence of 50 uM 6TP by alamar blue assay; format: functional; method in brief: as §4
[25] = system: MIA PaCa-2; experiment: Cytotoxicity against human MIAPaCa2 cells assessed as cell viability at 2.5 uM incubated for 72 hrs by alamar blue assay (reference value: 0 %); format: functional; conditions: MIA PaCa-2, 72 h, read-out: Activity; method in brief: as §4
[26] = system: MIA PaCa-2; experiment: Cytotoxicity against human MIAPaCa2 cells assessed as cell viability at 5 uM incubated for 72 hrs in presence of 10 uM 6TP by alamar blue assay (reference value: 6.9 %); format: functional; method in brief: as §4
[27] = system: MIA PaCa-2; experiment: Cytotoxicity against human MIAPaCa2 cells assessed as cell viability at 2.5 uM incubated for 72 hrs in presence of 25 uM 6TP by alamar blue assay (reference value: 6.4 %); format: functional; method in brief: as §4
[28] = system: MIA PaCa-2; experiment: Cytotoxicity against human MIAPaCa2 cells assessed as cell viability at 5 uM incubated for 72 hrs in presence of 25 uM 6TP by alamar blue assay (reference value: 6.4 %); format: functional; method in brief: as §4
[29] = system: MIA PaCa-2; experiment: Cytotoxicity against human MIAPaCa2 cells assessed as combinational index at 2.5 uM incubated for 72 hrs in presence of 200 uM 6TP by alamar blue assay; format: functional; method in brief: as §4
[30] = system: U-937; experiment: Cytotoxicity against human U937 cells assessed as reduction in cell viability incubated for 72 hrs in presence of 6TP by alamar blue assay; format: functional; method in brief: as §4

| Compound | IC50 [1] | IC50 [2] | IC50 [3] | IC50 [4] | IC50 [5] | IC50 [6] | also measured |
| --- | --- | --- | --- | --- | --- | --- | --- |
| COc1cc(O)c(C(=O)/C=C/c2ccccc2)c(OC)c1 [FLAVOKAWAIN B] | > 20 µM | > 20 µM | > 20 µM | 18.2 µM | 19.7 µM | > 20 µM |  |
| COc1cc(O)c(C(C)=O)c(OC)c1 [XANTHOXYLIN] | 18.7 µM | > 20 µM | > 20 µM | > 20 µM | > 20 µM | > 20 µM |  |
| COc1cc(O)c(Cc2ccccc2O)c(O)c1C(=O)/C=C/c1ccccc1 | 4.6 µM | 19.5 µM | > 20 µM | 5.1 µM | 4.3 µM | 2.3 µM | Activity [7]: inactive; Activity [8]: inactive; Activity [9]: inactive |
| COc1cc(OC)c(C(=O)/C=C/c2ccccc2)c(OC)c1Cc1ccccc1O | 2.7 µM | 18.6 µM | > 20 µM | 4.1 µM | 9.3 µM | 4.2 µM | CI [10]: 0.12; Activity [11]: inactive; Activity [8]: inactive; Activity [9]: inactive |
| COCOc1cc(OCOC)c(C(=O)/C=C/c2ccccc2)c(OCOC)c1 | 11.5 µM | > 20 µM | > 20 µM | 11.8 µM | 8.4 µM | 8.1 µM | CI [12]: 0.47; CI [13]: 0.56; CI [14]: 1.01; Activity [15]: 17.6%; CI [16]: 0.96; Activity [17]: 19.3%; CI [18]: 0.24; CI [19]: 2.09; Activity [20]: 14.2%; viability at 5 µM [21]: 20%; Activity [22]: 16.9%; Activity [23]: 17%; CI [24]: 0.57; viability at 2.5 µM [25]: 21.1%; Activity [26]: 18.4%; Activity [27]: 15%; Activity [28]: 17.3%; CI [29]: 1.79 |
| COCOc1cc(O)c(C(=O)/C=C/c2ccccc2)c(OCOC)c1 | 16.7 µM | > 20 µM | > 20 µM | 7.8 µM | > 20 µM | > 20 µM | CI [12]: 1.13; CI [13]: 2.04; CI [14]: 1.42; Activity [15]: 15.2%; CI [16]: 2.18; Activity [17]: 19.9%; CI [18]: 1.21; CI [19]: 1.43; Activity [20]: 7%; viability at 5 µM [21]: 7.2%; Activity [22]: 9.7%; Activity [23]: 13%; CI [24]: 1.87; viability at 2.5 µM [25]: 6.1%; Activity [26]: 8.1%; Activity [27]: 7.2%; Activity [28]: 8.2%; CI [29]: 2.16 |
| COc1cc(OC)c(C(C)=O)c(OC)c1 | 3.8 µM | > 20 µM | > 20 µM | 14.3 µM | 9.8 µM | 7.2 µM |  |
| COCOc1cc(O)c(C(C)=O)c(OCOC)c1 | 12.2 µM | > 20 µM | > 20 µM | > 20 µM | > 20 µM | 7.4 µM |  |
| COc1cc(O)c(Cc2ccccc2O)c(O)c1C(=O)CCc1ccccc1 [UVARETIN] | 3.7 µM | > 20 µM | 11.3 µM | 2 µM | 2.2 µM | 3.6 µM | Activity [7]: inactive; Activity [8]: inactive; Activity [9]: inactive |
| COc1cc(OC)c(C(=O)CCc2ccccc2)c(OC)c1Cc1ccccc1O | > 20 µM | > 20 µM | > 20 µM | > 20 µM | > 20 µM | > 20 µM | CI [10]: 0.11; CI [30]: 0.22 |
| CC(=O)c1c(O)cc(O)cc1O [2,4,6-TRIHYDROXYACETOPHENONE] | > 20 µM | > 20 µM | > 20 µM | > 20 µM | > 20 µM | > 20 µM |  |
| C=CCOc1ccccc1Cc1c(OC)cc(OC)c(C(=O)/C=C/c2ccccc2)c1OC | 5.8 µM | > 20 µM | 12.6 µM | 9.4 µM | 8.5 µM | 7.5 µM |  |
| COCOc1cc(OC)cc(OC)c1C(C)=O | 14 µM | > 20 µM | > 20 µM | > 20 µM | 16.9 µM | 13.3 µM |  |
| COCOc1cc(OCOC)c(C(C)=O)c(OCOC)c1 | > 20 µM | > 20 µM | > 20 µM | 6.1 µM | > 20 µM | 11.7 µM |  |
| COc1cc(OC)c(C(=O)/C=C/c2ccccc2)c(O)c1Cc1ccccc1O | 3.1 µM | > 20 µM | 9.7 µM | > 20 µM | 5.8 µM | 6.8 µM |  |
| COCOc1cc(OC)cc(OC)c1C(=O)/C=C/c1ccccc1 | 4.8 µM | > 20 µM | 19.4 µM | 5.6 µM | 3.5 µM | 2.5 µM |  |
| COc1cc(OC)c(C(=O)/C=C/c2ccccc2)c(OC)c1 | 5.2 µM | > 20 µM | > 20 µM | > 20 µM | 4.3 µM | 6.7 µM |  |
